Bioassay records deposited in PubChem BioAssay by several laboratories.
Only a selection was taken, and hits are over-represented in it overall.
ALR H2O2 inh: inhibitors of human ALR sulfhydryl oxidase, primary screen, biochemical, H2O2 detection, HRP-luminol luminescence, single point | inhibition, % (concentration not given with the values) | purified ALR, DTT oxidation | hit rate 3.8% among 290,000;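 active means mean replicate inhibition above about 79%, with every replicate also reaching it, limit read from the data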
Target sequence (P55789 whole entry, looked up): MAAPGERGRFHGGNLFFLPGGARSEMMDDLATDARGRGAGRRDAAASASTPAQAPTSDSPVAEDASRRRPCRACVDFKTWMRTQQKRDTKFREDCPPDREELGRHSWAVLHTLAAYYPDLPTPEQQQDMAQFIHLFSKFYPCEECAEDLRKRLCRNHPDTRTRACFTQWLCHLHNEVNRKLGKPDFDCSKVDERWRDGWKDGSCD
N-glyco inh: increase of ERlucT glycosylation luciferase signal, primary screen, N-linked glycosylation inhibitor project, D54 ERlucT cells, luminescence, set 2. D54 ERlucT glycosylation luciferase reporter, 24 h; percent of 100 nM tunicamycin response. reporter increase, % at 12.5 µM. AID 588692, 2011. hit rate 0.23% among 360,000;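 active means mean luciferase reporter signal, scaled so untreated is 0 and the glycosylation-blocking control 100, at or above a set limit in every replicate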;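 further: luciferase carries N-glycosylation sites so blocking glycosylation raises the light; 0% = median of neutral control wells and 100% = median of 100 nM tunicamycin wells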
T cell HTS: modulators of CD8 T cell-vesicle binding, primary screen, mouse 2C CD8+ T cells, flow cytometry. hit rate 0.068% among 330,000. response (vesicle binding), % at 7 µM. 2C CD8+ T cell-vesicle binding; active compounds read low. AID 2052, 2009;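 active means response, share of CD8 T cells binding vesicles, and their 90th percentile fluorescence all below set limits, cut at about 80% in these data, passing the limit was not always enough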;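 further: values below 100% mean blocked vesicle binding to the CD8+ T cells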
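Assay system – 2C mouse CD8+ T cells · Also added – QL9-loaded Drosophila micro-vesicles · Timing – Cell–vesicle co-incubation 1.5 h at 37 °C, staining 20 min on ice · Signal – flow cytometry of vesicle-bound cells · Measure – percent CD8+ FL2 mean versus row control · Controls – Peptide-free naked vesicles (low) and QL9 vesicles with 0.7% DMSO vehicle (high)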
* hit, by the source's call.

Results for COc1ccc(CN2C[C@H](C)[C@@H](CC(=O)NCc3ccccc3)C2=O)cc1 ?
ALR H2O2 inh: -1.6; N-glyco inh: 3.8; T cell HTS: 540.5

What do the screens show for `COc1ccc(-c2[nH]c(-c3ccc(C)cc3)nc2SCC(=O)NC2CCCC2)cc1`?
ALR H2O2 inh: 31.2; N-glyco inh: -1.3; T cell HTS: 568.5

Results for Cc1ccc(C(=O)NCC(=O)OCCCn2c(=O)[nH]c3ccccc32)cc1C ?
N-glyco inh: 0.5

What do the screens show for `CC(=O)C1=C(O)C(=O)N(c2cccnc2)C1c1cccc([N+](=O)[O-])c1` (stereo not drawn)?
ALR H2O2 inh: -6.1; N-glyco inh: 0.3; T cell HTS: 444.1

What do the screens show for `Cc1cc(S(=O)(=O)c2ccc([N+](=O)[O-])cn2)ccc1Br`?
ALR H2O2 inh: -3.3; N-glyco inh: -15.5; T cell HTS: 321.0

Results for O=C(/C=C/Sc1ccccc1)c1ccccc1 ?
ALR H2O2 inh: inconclusive; N-glyco inh: 33.3*; T cell HTS: 725.3

Results for Cn1c(=O)c2c(nc(SCC(=O)NC3CCCC3)n2C)n(C)c1=O ?
ALR H2O2 inh: 2.3; N-glyco inh: 2.5; T cell HTS: 222.7

Results for CCN1CCN(CCn2c(=S)[nH]c3cc4c(cc3c2=O)OCO4)CC1 ?
ALR H2O2 inh: 92.4*; N-glyco inh: 5.1; T cell HTS: 471.4

What do the screens show for `COc1ccccc1CNc1nc2ccccc2n1CCN1CCCCC1`?
ALR H2O2 inh: 98.0*; N-glyco inh: -6.2; T cell HTS: 264.4

How did CS(=O)(=O)n1nc(OC(=O)c2cccs2)cc1N do in these assays?
ALR H2O2 inh: 89.1*; N-glyco inh: -0.8

Results for CN(C)CCc1cc2c(c3c1ccc1ccccc13)OCO2 ?
ALR H2O2 inh: -108.5; N-glyco inh: 78.0*; T cell HTS: 643.1

Results for Nc1ccc(-c2nc3cc(N)ccc3n2CCO)cc1 ?
ALR H2O2 inh: 98.3*; N-glyco inh: 1.9; T cell HTS: 88.5

Results for S=c1[nH]nc(-c2ccco2)n1/N=C/c1ccccn1 ?
ALR H2O2 inh: 98.3*; T cell HTS: 233.1

What do the screens show for `O=c1[nH]c(/C=C/c2ccccc2)c([N+](=O)[O-])c(=O)[nH]1`?
ALR H2O2 inh: 14.0; N-glyco inh: 1.0; T cell HTS: 163.9

What do the screens show for `Cc1cc(N2CCN(c3ccccc3)CC2)nc(-c2ccccc2)n1`?
ALR H2O2 inh: 2.2; N-glyco inh: -0.3; T cell HTS: 100.0

Results for O=C(CCl)N=c1sccn1Cc1ccccc1Cl ?
N-glyco inh: -0.2; T cell HTS: 329.8

Results for C=CCOc1ccc(/C=C2/C(=N)N3N=C(CC(=O)N4CCCC4)SC3=NC2=O)cc1OC ?
ALR H2O2 inh: 98.8*; N-glyco inh: -0.9; T cell HTS: 369.7

Results for CC1(C)COC(c2cc3c(cc2Br)OCO3)OC1 ?
N-glyco inh: -2.0

What do the screens show for `COc1ccc(-c2nc3ccccn3c2NCc2ccc3c(c2)OCO3)cc1`?
ALR H2O2 inh: inconclusive; N-glyco inh: -1.7; T cell HTS: 970.6

Results for COc1ccc(C(=O)N2CCN(S(=O)(=O)c3ccc4c(c3)OCCO4)CC2)cc1OC ?
N-glyco inh: 7.3; T cell HTS: 281.6

Results for CCc1ccc(S(=O)(=O)Nc2ccc(O)c3c(=O)cc(-c4ccccc4Cl)oc23)cc1 ?
ALR H2O2 inh: 3.3; N-glyco inh: -2.3; T cell HTS: 314.3

How did CCC(Sc1ncnc2c1nnn2-c1ccc(F)cc1)C(=O)OC (stereo not drawn) do in these assays?
ALR H2O2 inh: 96.3*; N-glyco inh: 0.2; T cell HTS: 317.0

Results for O=C1NC(=O)/C(=C/c2cccc3ccccc23)S1 ?
ALR H2O2 inh: 38.7; N-glyco inh: 1.4; T cell HTS: 481.4

How did Cc1cc(C)c(C(=O)CSc2nnc(C)c(=O)[nH]2)cc1C do in these assays?
ALR H2O2 inh: 94.6*; N-glyco inh: 2.1; T cell HTS: 238.0

What do the screens show for `CCCN(CCC)c1ccc(/C=N/NC(=O)CN2CCOCC2)cc1`?
ALR H2O2 inh: 99.1*; N-glyco inh: 2.6; T cell HTS: 270.4

What do the screens show for `O=C(Nc1ccc(Cl)cc1)Nc1ccc2c(c1)N1CCN=C1S2`?
ALR H2O2 inh: 0.3; N-glyco inh: -6.8; T cell HTS: 309.0

Results for COc1ccc2nc(Cl)cc(Cl)c2c1 ?
ALR H2O2 inh: -8.3; N-glyco inh: 1.1; T cell HTS: 215.3

What do the screens show for `CCc1ccc(C2C(C#N)=C(N)Oc3cc(N)ccc32)cc1` (stereo not drawn)?
ALR H2O2 inh: 46.9; N-glyco inh: 0.0; T cell HTS: 145.1

What do the screens show for `Cc1[nH]c2ccccc2c1C(=O)C(=O)N1c2ccccc2CC1C` (stereo not drawn)?
ALR H2O2 inh: -0.5; N-glyco inh: -1.3; T cell HTS: 362.2

Results for O=C(c1cccs1)N(Cc1cccc(F)c1)C1CCS(=O)(=O)C1 (stereo not drawn) ?
ALR H2O2 inh: 1.7; N-glyco inh: 0.4; T cell HTS: 445.0

Results for Cc1ccc(NC(=O)NNC(=O)c2ccc3c(c2)NC(=O)C(C)(C)O3)cc1 ?
N-glyco inh: 0.6; T cell HTS: 260.6

How did CC(C)c1ccc(/C=C/C(=O)CCC(=O)O)cc1 do in these assays?
ALR H2O2 inh: 97.8*; N-glyco inh: -8.3; T cell HTS: 479.2

How did Cc1c(NC(=O)COC(=O)C23CC4CC(CC(Br)(C4)C2)C3)c(=O)n(-c2ccccc2)n1C do in these assays?
ALR H2O2 inh: -2.3; N-glyco inh: -1.2; T cell HTS: 221.7

Results for CCCCC(=O)N(C)c1c(CC)nc2c(OCC(N)=O)cccn12 ?
N-glyco inh: 1.2

Results for Cc1ccnc(SCC(=O)c2cc3ccccc3o2)n1 ?
N-glyco inh: 0.2; T cell HTS: 326.5

What do the screens show for `COc1cc(/C=C2/NC(=O)N(c3cccc(Cl)c3)C2=O)ccc1O`?
ALR H2O2 inh: 6.6; N-glyco inh: 4.9; T cell HTS: 717.4

What do the screens show for `CC1CN(S(=O)(=O)c2ccc(C(=O)N3CCc4ccccc43)cc2)CC(C)O1` (stereo not drawn)?
ALR H2O2 inh: 43.1; N-glyco inh: 2.0; T cell HTS: 348.3

Results for Cc1cc(=O)oc2cc(OCC(=O)Nc3c(Cl)cccc3C(F)(F)F)ccc12 ?
ALR H2O2 inh: -2.1; N-glyco inh: -9.0; T cell HTS: 427.0

What do the screens show for `Oc1ccc(NCc2ccccc2OCc2ccccc2)cc1`?
ALR H2O2 inh: 9.3; N-glyco inh: 51.8*; T cell HTS: 361.5

What do the screens show for `COc1cc([N+](=O)[O-])ccc1NC(=O)CSc1nnc(C)c(C)n1`?
N-glyco inh: 1.1; T cell HTS: 202.2

What do the screens show for `Cc1cc(NC(=O)C(C)SCC(=O)Nc2ccccc2C(C)(C)C)no1` (stereo not drawn)?
ALR H2O2 inh: -10.7; N-glyco inh: -0.5; T cell HTS: 497.3

What do the screens show for `O=C(NN=C1CCCC1)c1cc(Br)ccc1O`?
ALR H2O2 inh: 74.8; N-glyco inh: 2.5; T cell HTS: 0.0

Results for CSc1ccc(/C=C/C(=O)N2CCCN(C)CC2)cc1 ?
ALR H2O2 inh: 99.0*; N-glyco inh: -4.0; T cell HTS: 224.7
